Measurements published in ChEMBL document CHEMBL3108662, “Controlled oxygen release from pyridone endoperoxides promotes cell survival under anoxic conditions” (J Med Chem, 2013).
The source made the active and inactive calls. The calls are words filed in the database; no cut-off is given here.

Experiments:
[1] = Half life in H2O/D2O at 37 degC by 1H-NMR spectroscopic analysis; format: ADME
[2] = Drug degradation in H2O/D2O assessed as byproduct formation at 37 degC by 1H-NMR spectroscopic analysis; format: physicochemical
[3] = Induction of oxygen release in H2O/D2O; format: physicochemical
[4] = Cytotoxicity against rat primary smooth muscle cells assessed as growth inhibition under anoxic condition up to 100 ug/mL measured over 4 days by WST-1 assay; format: cell-based; settings: 96 h
Procedure, shortened: (§1)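 Primary smooth muscle cells freshly isolated from rat bladder, seeded at 4000 cells/cm² in DMEM/10% FBS/1% Pen/Strep. Additive dissolved in 1:50 H₂O/DMSO and added at 10–200 µg/mL, with or without vitamin C (100 or 200 µg/mL). Normoxic at 37°C, 5% CO₂, or anoxic in sealed N₂-degassed medium, up to 4 days. WST-1 read on days 1–4 (3 h, A450). Triplicates, normalized to untreated = 100%.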

[5] = organism: Rattus norvegicus; assay: Growth promoting activity in rat primary smooth muscle cells under anoxic condition at 50 ug/mL measured over 4 days by WST-1 assay in presence of 100 ug/mL vitamin C; format: functional; procedure, shortened: as §1
[6] = organism: Rattus norvegicus; assay: Growth promoting activity in rat primary smooth muscle cells under normoxic condition at 10 to 50 ug/mL measured over 4 days by WST-1 assay; format: functional; procedure, shortened: as §1
[7] = system: 3T3; assay: Cytotoxicity against […] cells assessed as growth inhibition under anoxic condition at 29 uM measured on day 1 by WST-1 assay in presence of 100 ug/mL vitamin C; format: cell-based; settings: 3t3, 29 µM
Procedure, shortened: (§2)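 3T3 fibroblasts plated at 4000 cells/cm² in DMEM/F-12 with 10% FBS and 1% Pen/Strep. Compound in 1:50 H2O/DMSO was added at 10, 50, 100 or 200 µg/mL, alone or with vitamin C in water (100 or 500 µg/mL). Run normoxic (37°C, 5% CO2) or anoxic (N2-degassed medium, sealed bags under N2, no medium change, up to 4 days). WST-1 read at 450 nm after 3 h on days 1-4. Growth normalized to untreated control as 100%. Triplicates.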

[8] = system: 3T3; assay: Cytotoxicity against […] cells assessed as growth inhibition under anoxic condition at 50 ug/ml measured over 4 days by WST-1 assay in presence of vitamin C; format: cell-based; settings: 3t3, 96 h; procedure, shortened: as §2
[9] = system: 3T3; assay: Growth promoting activity in rat 3T3 cells under normoxic condition at 100 to 200 ug/mL measured on day 1 by WST-1 assay in presence of 500 ug/mL vitamin C; format: functional, cell-based; procedure, shortened: as §2
[10] = Cytotoxicity against rat primary smooth muscle cells assessed as growth inhibition under normoxic condition at 50 ug/mL measured over 4 days by WST-1 assay; format: cell-based; settings: 96 h
Procedure, shortened: (§3)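 Primary smooth muscle cells freshly isolated from rat bladder, plated at 4000 cells/cm² in DMEM/F-12, 10% FBS, 1% Pen/Strep. Compound was added from 1:50 H2O/DMSO at 10–200 µg/mL, with or without vitamin C in water at 100 or 200 µg/mL. Normoxic (37°C, 5% CO2) or anoxic runs: N2-degassed medium, plates sealed under N2 for up to 4 days without medium change. WST-1 absorbance at 450 nm after 3 h, days 1-4. Normalized to untreated control as 100%. Triplicates.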

[11] = system: 3T3; assay: Cytotoxicity against […] cells assessed as growth inhibition under anoxic condition at 29 uM measured over 4 days by WST-1 assay; format: cell-based; settings: 3t3, 96 h; procedure, shortened: as §2
[12] = system: 3T3; assay: Cytotoxicity against […] cells under anoxic condition at 29 uM measured over 4 days by WST-1 assay in presence of 100 ug/mL vitamin C; format: cell-based; settings: 3t3, 96 h; procedure, shortened: as §2
[13] = organism: Rattus norvegicus; assay: Growth promoting activity in rat primary smooth muscle cells under normoxic condition at 50 ug/mL measured over 4 days by WST-1 assay in presence of 100 to 200 ug/mL vitamin C; format: functional; procedure, shortened: as §3
[14] = Cytotoxicity against rat primary smooth muscle cells assessed as growth inhibition under anoxic condition at 50 ug/mL measured over 4 days by WST-1 assay; format: cell-based; settings: 96 h; procedure, shortened: as §3
[15] = system: 3T3; assay: Cytotoxicity against […] cells under normoxic condition at 29 uM measured over 4 days by WST-1 assay in presence of 100 ug/mL vitamin C; format: cell-based; settings: 3t3, 96 h; procedure, shortened: as §2
[16] = system: 3T3; assay: Cytotoxicity against […] cells assessed as growth inhibition under anoxic condition at 100 ug/ml measured on day 4 by WST-1 assay in presence of vitamin C relative to control; format: cell-based; procedure, shortened: as §2
[17] = Cytotoxicity against rat primary smooth muscle cells assessed as growth inhibition under anoxic condition at 50 ug/mL measured over 4 days by WST-1 assay in presence of 200 ug/mL vitamin C; format: cell-based; settings: 96 h; procedure, shortened: as §3
[18] = organism: Rattus norvegicus; assay: Growth promoting activity in rat primary smooth muscle cells under anoxic condition at 29 uM measured over 4 days by WST-1 assay in presence of 100 ug/mL vitamin C; format: functional; procedure, shortened: as §3
[19] = system: 3T3; assay: Growth promoting activity in […] cells under anoxic condition at 29 uM measured on day 1 by WST-1 assay in presence of 100 ug/mL vitamin C; format: functional, cell-based; procedure, shortened: as §2
[20] = Cytotoxicity against rat primary smooth muscle cells assessed as growth inhibition under normoxic condition measured over 4 days by WST-1 assay; format: cell-based; settings: 96 h; procedure, shortened: as §3
[21] = system: 3T3; assay: Cytotoxicity against […] cells assessed as growth inhibition under normoxic condition at 29 to 580 uM measured over 4 days by WST-1 assay in presence of 100 ug/mL vitamin C; format: cell-based; settings: 3t3, 96 h; procedure, shortened: as §2
[22] = system: 3T3; assay: Cytotoxicity against […] cells assessed as growth inhibition under anoxic condition at 200 ug/ml measured over 4 days by WST-1 assay in presence of vitamin C relative to control; format: functional, cell-based; procedure, shortened: as §2
[23] = system: 3T3; assay: Cytotoxicity against […] cells assessed as growth inhibition under normoxic condition at 50 ug/ml measured over 4 days by WST-1 assay in presence of vitamin C; format: cell-based; settings: 3t3, 96 h; procedure, shortened: as §2
[24] = system: 3T3; assay: Cytotoxicity against […] cells assessed as growth inhibition under normoxic condition measured over 4 days by WST-1 assay; format: cell-based; settings: 3t3, 96 h; procedure, shortened: as §2
[25] = Induction of singlet oxygen release in water at 0.1 mM measured every 10 mins by SOSG assay; format: physicochemical; settings: buffer, 100 µM
Procedure, shortened: (§4)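 Singlet oxygen sensor green was dissolved in MeOH. Compound was dissolved in MeOH, then diluted in water, with or without vitamin C dissolved in water. Fluorescence (ex/em 488/525 nm) recorded every 10 min at 37 °C. Blanks of SOSG or SOSG/vitamin C were subtracted. Triplicates.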

[26] = Induction of oxygen release in H2O/D2O relative to DMSO-treated control; format: physicochemical
[27] = system: 3T3; assay: Cytotoxicity against […] cells assessed as growth inhibition under normoxic condition at 100 ug/ml measured on day 4 by WST-1 assay in presence of vitamin C relative to control; format: cell-based; procedure, shortened: as §2
[28] = system: 3T3; assay: Cytotoxicity against […] cells assessed as growth inhibition under normoxic condition at 200 ug/ml measured over 4 days by WST-1 assay in presence of vitamin C relative to control; format: cell-based; settings: 3t3, 96 h; procedure, shortened: as §2
[29] = system: 3T3; assay: Cytotoxicity against […] cells assessed as growth inhibition under anoxic condition at 29 to 580 uM measured over 4 days by WST-1 assay in presence of 100 ug/mL vitamin C; format: cell-based; settings: 3t3, 96 h; procedure, shortened: as §2
[30] = Induction of singlet oxygen release in water at 0.1 mM measured every 10 mins by SOSG assay in presence of 0.37 mM vitamin C; format: physicochemical; settings: buffer, 100 µM; procedure, shortened: as §4
[31] = organism: Rattus norvegicus; assay: Growth promoting activity in rat primary smooth muscle cells under normoxic condition at 29 uM measured over 4 days by WST-1 assay in presence of 100 ug/mL vitamin C; format: functional; procedure, shortened: as §3
[32] = organism: Rattus norvegicus; assay: Growth promoting activity in rat primary smooth muscle cells under normoxic condition at 100 to 200 ug/mL measured over 4 days by WST-1 assay; format: functional; procedure, shortened: as §1
[33] = Cytotoxicity against rat primary smooth muscle cells assessed as growth inhibition under normoxic condition at 100 to 200 ug/mL measured over 4 days by WST-1 assay; format: cell-based; settings: 96 h; procedure, shortened: as §1
[34] = system: 3T3; assay: Growth promoting activity in […] cells assessed as change in cell growth under anoxic condition at 100 ug/ml measured over 4 days by WST-1 assay; format: functional, cell-based
Procedure, shortened: (§5)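 3T3 fibroblasts seeded at 4000 cells/cm² in DMEM/10% FBS/1% Pen/Strep. Additive from 1:50 H₂O/DMSO at 10–200 µg/mL, with or without vitamin C (100 or 500 µg/mL). Normoxic at 37°C, 5% CO₂, or anoxic with N₂-degassed medium and N₂ glove-bag handling in sealed bags, no medium change, up to 4 days. Daily WST-1 (1:10, 3 h, A450). Triplicates, normalized to untreated control = 100%.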

[35] = system: 3T3; assay: Cytotoxicity against […] cells assessed as growth inhibition under normoxic condition at 500 ug/mL after 2 days by WST-1 assay; format: cell-based; settings: 3t3, 48 h; procedure, shortened: as §5
[36] = system: 3T3; assay: Growth promoting activity in […] cells under anoxic condition at 500 ug/mL measured on day 1 by WST-1 assay; format: functional, cell-based; procedure, shortened: as §5

In the case of `COCCOCCOCCOC(=O)CN1C(=O)C2(C)C=C(C)C1(C)OO2` (configuration not stated), the half-life [1] is reported as 15 h, the Drug degradation [2] is reported as greater than 50% and the Activity [3] is reported as 10%.

In the case of `COCCOCCOCCOC(=O)CN1C(=O)C2C=CC1(C)OO2` (configuration not stated), the half-life [1] is reported as 4 h, the Drug degradation [2] is reported as greater than 50% and the Activity [3] is reported as 50%.

In the case of `COCCOCCOCCOC(=O)Cn1cccc(C)c1=O`, the Activity [4] is reported as “Non-toxic”, the Activity [5] is reported as “inactive” and the Activity [6] is reported as “inactive”.

In the case of `COCCOCCOCCOC(=O)CN1C(=O)C2(C)C=CC1OO2` (configuration not stated), the Activity [7] is reported as “Non-toxic”, the Activity [8] is reported as “Toxic” and the Activity [9] is reported as “Active”. For the same compound, the Activity [10] was “Toxic”, the Activity [11] was “Non-toxic” and the Activity [12] was “Toxic”. The Activity [13] was “Active”, the Activity [14] was “Toxic” and the Activity [15] was “Toxic”. The “fold change (FC)” value [16] was 2, the Activity [17] was “Toxic” and the Activity [18] was “Active”. The Activity [19] was “Active”, the “growth inhibition (GI)” value [20] was “Dose-dependent effect” and the Activity [21] was “Non-toxic”. For the same compound, the Activity [22] was “inactive”, the Activity [23] was “Toxic” and the “growth inhibition (GI)” value [24] was “Dose-dependent effect”. For the same compound, the Activity [25] was “Active”, the Activity [26] was 78% and the Drug degradation [2] was 20%. The “fold change (FC)” value [27] was 10, the Activity [28] was “Non-toxic” and the Activity [29] was “Non-toxic”. For the same compound, the Activity [30] was “Not Active” and the Activity [31] was “Active”.

Work on `COCCOCCOCCOC(=O)CN1C(=O)C2C=CC1OO2` (configuration not stated) yielded a half-life [1] of 0.5 h and an Activity [26] of 18%.

For `COCCOCCOCCOC(=O)CN1C(=O)C2(C)C=C(C)C1OO2` (configuration not stated), the half-life [1] was 13 h and the Activity [26] was 47%.

In the case of `COCCOCCOCCOC(=O)CN1C(=O)C2(C)C=CC1(C)OO2` (configuration not stated), the half-life [1] is reported as 4 h, the Drug degradation [2] is reported as greater than 50% and the Activity [3] is reported as 50%.

With `O=C1O[C@H]([C@@H](O)CO)C(O)=C1O` [ASCORBIC ACID] the Activity [32] was “inactive”, the Activity [33] was “Non-toxic” and the Activity [34] was “inactive”. The Activity [35] was “Toxic” and the Activity [36] was “Active”.
